Screens as filed in PubChem BioAssay.
KCNK3 inh – human KCNK3 channel inhibitors, primary screen, CHO cells, FluxOR thallium flux, B-score; Potassium channel subfamily K member 3 (Homo sapiens), O14649; FluxOR fluorescence; active compounds read low; B-score at 10 µM; 340,000 compounds, 0.84% hits; AID 602410, 2012;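 active = B-score under library mean minus 4 SD, starting fluorescence ratio at most library mean plus 5 SD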;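 also: more negative B-score means stronger inhibition of thallium flux through KCNK3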
Target sequence (O14649 whole entry, looked up): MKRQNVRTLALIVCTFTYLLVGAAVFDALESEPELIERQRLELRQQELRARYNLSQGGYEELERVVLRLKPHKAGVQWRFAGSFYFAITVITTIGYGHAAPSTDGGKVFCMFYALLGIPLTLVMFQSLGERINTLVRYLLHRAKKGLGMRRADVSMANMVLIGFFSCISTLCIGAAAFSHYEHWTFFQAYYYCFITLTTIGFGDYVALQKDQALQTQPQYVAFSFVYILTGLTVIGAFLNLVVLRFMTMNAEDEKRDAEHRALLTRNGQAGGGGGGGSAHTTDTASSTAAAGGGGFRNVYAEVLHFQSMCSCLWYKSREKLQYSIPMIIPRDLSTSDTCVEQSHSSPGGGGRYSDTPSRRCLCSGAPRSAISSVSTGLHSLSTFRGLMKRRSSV
KCC2 mod – KCC2 cotransporter modulators, thallium flux, primary screen, cell-based, HEK293 KCC2, FluoZin-2 fluorescence, MLSMR; Solute carrier family 12 member 5 (Homo sapiens), Q9H2X9; KCC2 cells, thallium flux FluoZin-2 fluorescence; B-score of Tl+ flux slope (higher = more flux/activation; lower = inhibition) at 10 µM; 190,000 compounds, 2.2% hits;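 active = thallium flux slope and its plate-corrected score both differing from the plate sample mean at a set confidence after two filtering rounds, in either direction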;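 also: slope of fluorescence scaled to starting intensity during 10 to 20 s after thallium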
hERG rescue – hERG rescue from dofetilide block, primary screen, cell-based, CHO-hERG, FluxOR thallium flux, dofetilide IC70; activation (rescue from dofetilide block), less the hit threshold, % at 10 µM; AID 1511, 2009; dofetilide IC70 present; 310,000 compounds, 0.51% hits;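 active = activation above the mean of controls blocked by dofetilide plus 5 SD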;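 also: thallium influx through hERG after potassium depolarization seen as dye fluorescence rise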
KCNQ1 act – potentiators or activators of KCNQ1 channel, primary screen, cell-based, thallium flux, high-throughput; Potassium voltage-gated channel subfamily KQT member 1 (Homo sapiens), P51787; CHO-K1 KCNQ1, thallium flux FluxOR fluorescence; active compounds read high; B-score at 10 µM; 310,000 compounds, 0.35% hits; AID 2648, 2010;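 active = fluorescence ratio B-score, a plate-corrected score, at least three library SD, with initial intensity B-score within 5 SD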
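Assay system: CHO-K1 cells stably expressing KCNQ1; Medium: assay buffer with matched DMSO; Also added: K+/Tl+ depolarizing stimulus; Dosing: single dose; Timing: dye 90 min, compound 20 min, room temperature; Measured by: kinetic FluxOR thallium fluorescence, 10-s 1-Hz baseline, 110-s post-stimulus read; Read-out: peak-minus-minimum fluorescence over initial fluorescence, negative-control normalized, B-scored.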
KCNK9 block – KCNK9 potassium channel inhibitors, primary screen, HEK293 cells, thallium flux | Potassium channel subfamily K member 9 (Homo sapiens), Q9NPC2 | FluxOR thallium flux fluorescence; active compounds read low | B-score at 10 µM | 310,000 compounds, 1.2% hits | AID 488922, 2010;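 active = ratio B-score over 3 SD below the library mean, with starting fluorescence within 5 SD of its mean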;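 also: negative B-score means less thallium flux so channel inhibition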
Target sequence (Q9NPC2 whole entry, looked up): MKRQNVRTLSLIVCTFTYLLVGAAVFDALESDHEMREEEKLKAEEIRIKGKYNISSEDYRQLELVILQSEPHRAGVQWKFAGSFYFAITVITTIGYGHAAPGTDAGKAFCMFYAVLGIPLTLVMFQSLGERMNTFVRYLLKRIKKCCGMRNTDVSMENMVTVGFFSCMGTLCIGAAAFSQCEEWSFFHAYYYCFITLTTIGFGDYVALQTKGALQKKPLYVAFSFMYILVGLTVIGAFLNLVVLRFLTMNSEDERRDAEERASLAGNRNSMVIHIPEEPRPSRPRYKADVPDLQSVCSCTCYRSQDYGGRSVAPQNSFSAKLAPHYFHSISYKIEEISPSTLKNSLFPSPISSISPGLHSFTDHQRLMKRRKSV
KCNQ1 inh – inhibitors of human KCNQ1 channel, primary screen, cell-based, thallium flux, high-throughput | B-score at 10 µM | 310,000 compounds, 1.3% hits | Potassium voltage-gated channel subfamily KQT member 1 (Homo sapiens), P51787 | CHO-K1 KCNQ1, FluxOR thallium flux fluorescence; active compounds read high;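 active = compounds whose thallium flux B-score, printed positive for inhibition, exceeds three library SD while starting fluorescence stays within three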;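 also: channel opened by potassium depolarization with thallium stimulus after 20 min compound exposure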
KCNK9 block conf – KCNK9 potassium channel inhibitors, confirmation, HEK293 cells, thallium flux, duplicate | FluxOR thallium flux fluorescence | 4,900 compounds, 43% hits | inhibition, % at 10 µM | shares compounds with KCNK9 block | AID 492992, 2010;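 active = thallium signal inhibited by more than 5 SD of the compound-free buffer control wells, on both duplicate plates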
Kir21 sel – mouse Kir2.1 channel inhibition, confirmation, selectivity assay for KCNK9 modulator project, cell-based, HEK293, thallium flux. Kir2.1 cells, FluxOR thallium flux fluorescence. inhibition, % at 10 µM. 4,900 compounds, 4% hits. shares compounds with KCNK9 block. AID 492993, 2010;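 active = thallium signal drop more than 5 SD beyond the mean of the no-compound control wells, seen in both duplicate plates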;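 also: signal is fluorescence rise after thallium addition divided by baseline fluorescence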
KCNK9 uninduced – thallium flux in non-induced HEK293 cells, confirmation, counter-screen for KCNK9 inhibitor project, cell-based, second counter screen, non-induced KCNK9-HEK293. inhibition, % at 10 µM. AID 492997, 2010. FluxOR thallium flux. 4,900 compounds, 40% hits. shares compounds with KCNK9 block;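 active = thallium signal drop beyond 5 SD of the untreated control mean, on both duplicate plates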
Each line names hits and unclear results; the compound was inactive in the other large screens (follow-up assays come after a bar, where shown). Most compounds without a hit are left out; they make up all but 4.1% or so of the library.

O=C(NC1CCCCC1)N1CCCc2ccccc21	none
CN(C)c1cc(N/N=C/c2ccccc2C(F)(F)F)nc(N(C)C)n1	none (no result: KCC2 mod) | KCNK9 block conf inactive | Kir21 sel inactive | KCNK9 uninduced inactive
CCOc1ccc(N2CC(C(=O)Nc3cc(S(=O)(=O)N4CCCCC4)ccc3C)CC2=O)cc1 (stereo not drawn)	none (no result: KCC2 mod, hERG rescue, KCNQ1 act, KCNK9 block, KCNQ1 inh)
O=C(CSc1nnc(NC(=O)c2ccccc2[N+](=O)[O-])s1)NC1CCCC1	none (no result: KCC2 mod)
COCCn1c(SCc2cccc([N+](=O)[O-])c2)nc2ccccc2c1=O	KCNK9 block -8.8 (no result: KCC2 mod) | KCNK9 block conf 64.0% | Kir21 sel inactive | KCNK9 uninduced 30.5%
Nc1nonc1-c1nc2ccccc2n1CC(=O)Nc1ccccc1	none
Cc1nn(-c2ccccc2)c(N)c1N=Nc1ccccc1	KCNK9 block -11 | KCNK9 block conf 29% | Kir21 sel inactive | KCNK9 uninduced 28%
CC(C)(C)[C@H]1C=C(C(=O)NCc2ccccc2)O[C@@H](OCCCCO)C1	none (no result: KCC2 mod) | KCNK9 block conf inactive | Kir21 sel inactive | KCNK9 uninduced inactive
C#CCN(C(=O)c1cc(COc2ccc(C)c(C)c2)on1)C1CCCCC1	KCNQ1 inh 6 (no result: KCC2 mod) | KCNK9 block conf inactive | Kir21 sel inactive | KCNK9 uninduced inactive
Cc1ccc(C)c(S(=O)(=O)N2CCN(C(=O)CSc3ccccc3F)CC2)c1	none (no result: KCC2 mod)
N/C(=N\OC(=O)/C=C/c1ccccc1Cl)c1ccncc1	none
CC1C(=O)N2CCCc3cc(S(=O)(=O)N(C)c4ccccc4)cc1c32 (stereo not drawn)	none (no result: KCC2 mod)
Cc1cccc(NC(=O)C2C(c3ccccc3)C2(Cl)Cl)c1 (stereo not drawn)	none | KCNK9 block conf inactive | Kir21 sel inactive | KCNK9 uninduced inactive
Cc1cc(Cl)ccc1OCCCC(=O)N1CCCc2ccccc21	none | KCNK9 block conf inactive | Kir21 sel 67.0% | KCNK9 uninduced inactive
COC(=O)c1ccc(/C=N/N2CCN(Cc3ccc(C)cc3C)CC2)cc1	none | KCNK9 block conf inactive | Kir21 sel inactive | KCNK9 uninduced inactive
Cc1ccc(-c2csc(NC(=S)NC(=O)c3cccs3)n2)cc1	none
CCCCCCC(=O)N1CCCC(c2nc(-c3cccc(OC)c3)no2)C1 (stereo not drawn)	none (no result: KCC2 mod) | KCNK9 block conf inactive | Kir21 sel inactive | KCNK9 uninduced inactive
CC1=NN(c2nc(-c3ccc(C)cc3)cs2)C(=O)C1N=Nc1ccc2ccccc2c1 (stereo not drawn)	none (no result: KCC2 mod)
Cc1ccc(C)c(Cn2nnc3c(=O)[nH]c(C4CCCN(C(=O)C5CCCCC5)C4)nc32)c1 (stereo not drawn)	KCNK9 block -18 (no result: KCC2 mod) | KCNK9 block conf 64% | Kir21 sel inactive | KCNK9 uninduced 25%
COc1ccc(/C=C(/NC(=O)c2ccc(C)cc2)C(=O)N2CCCC2)cc1OC	none (no result: KCC2 mod)
COc1ccc(O)c(C(=O)c2cc(C(=O)NCCc3ccccc3)c(=O)n(CCc3ccccc3)c2)c1	none | KCNK9 block conf inactive | Kir21 sel inactive | KCNK9 uninduced inactive
c1ccc(N2N=C(c3cccs3)CC2c2ccco2)cc1 (stereo not drawn)	none (no result: hERG rescue, KCNQ1 act, KCNK9 block, KCNQ1 inh)
CCOC(=O)/C(=N\Nc1ccccc1Cl)N(C)C1CCCCC1	KCNK9 block -8.8 | KCNK9 block conf 64% | Kir21 sel inactive | KCNK9 uninduced 50%
CN(C)S(=O)(=O)c1cccc(NC(=O)c2cccc(S(=O)(=O)N3CCc4ccccc43)c2)c1	none (no result: KCC2 mod, hERG rescue, KCNQ1 act, KCNK9 block, KCNQ1 inh)
O=C(CNC(=O)c1ccccc1F)OC(C(=O)Nc1cc(C(F)(F)F)ccc1Cl)c1ccccc1 (stereo not drawn)	KCNK9 block -11 | KCNK9 block conf inactive | Kir21 sel inactive | KCNK9 uninduced 32%
Cc1ccc(N(C)C(=O)c2ccc3c(Cl)c4c(nc3c2)CCC4)cc1C	none | KCNK9 block conf inactive | Kir21 sel inactive | KCNK9 uninduced inactive
Cc1cc(C)cc(N(CCC#N)C(=O)CSc2nc3ccccc3c(=O)[nH]2)c1	none (no result: KCC2 mod, hERG rescue, KCNQ1 act, KCNK9 block, KCNQ1 inh)
COc1ccc2nc(N)sc2c1	none
COc1ccc(-c2n(CC(=O)OC3CC(C)CCC3C(C)C)c3ccccc3[n+]2C)cc1 (stereo not drawn)	KCNK9 block -17, KCNQ1 inh 11 | KCNK9 block conf 73% | Kir21 sel 80% | KCNK9 uninduced inactive
CCCCCCCCC[n+]1cccc2c3ccccc3ccc21	KCNK9 block -17 (no result: KCC2 mod) | KCNK9 block conf 70% | Kir21 sel 90% | KCNK9 uninduced 30%
CCc1nc(Sc2nnnn2-c2ccccc2)c2c3c(sc2n1)CCCC3	none | KCNK9 block conf inactive | Kir21 sel inactive | KCNK9 uninduced inactive
COc1ccccc1NS(=O)(=O)c1ccc(-c2cnc(C3CC3)o2)cc1	none (no result: KCC2 mod)
CCN(Cc1ccccc1)C(c1cccs1)c1nnnn1C1CCCCC1 (stereo not drawn)	KCNK9 block -12 | KCNK9 block conf 55.5% | Kir21 sel inactive | KCNK9 uninduced 34.5%
O=P(Cc1cccc2ccccc12)(c1ccccc1)c1ccccc1	none (no result: KCC2 mod, hERG rescue, KCNQ1 act, KCNK9 block, KCNQ1 inh)
O=C(Nc1nnc(-c2cccs2)o1)c1ccc(S(=O)(=O)N2CCOCC2)cc1	none
O=C(c1cnn2c(C(F)F)cc(-c3ccccc3)nc12)N1CCN(Cc2ccc3c(c2)OCO3)CC1	none (no result: KCC2 mod)
COc1ccc2nc(NN=C(C)c3ccccn3)cc(C)c2c1	none (no result: KCC2 mod, hERG rescue, KCNQ1 act, KCNK9 block, KCNQ1 inh)
